Reference: ChEMBL document CHEMBL4038344, “Novel Diarylurea Based Allosteric Modulators of the Cannabinoid CB1 Receptor: Evaluation of Importance of 6-Pyrrolidinylpyridinyl Substitution” (J Med Chem, 2017)
Calls of active or inactive are those of the source. The rule behind the calls is not given here.

Key:
[1] = molecular target: T1, Cannabinoid receptor 2 (Homo sapiens, UniProt P34972); assay: Agonist activity at human CB2 receptor expressed in CHO cells co-expressing Galpha16 assessed as increase in calcium mobilization at 10 uM measured at 1 sec interval for 90 secs by calcium-5 dye based FLIPR assay relative to CP55,940; type: functional, cell-based
Outline: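 CB2 agonist screen in stable human CB2-CHO-RD-HGA16 cells. Cells were Calcium 5 dye-loaded for 45 min at 37 °C in HBSS/HEPES/probenecid buffer, pH 7.4, and pretreated with vehicle. FLIPR Tetra then added compound at a single concentration. Fluorescence (485/525 nm) was expressed as % of CP55,940 Emax.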

[2] = molecular target: T1, Cannabinoid receptor 2; assay: Antagonist activity at human CB2 receptor expressed in CHO cells co-expressing Galpha16 assessed as inhibition of CP55,940-induced calcium mobilization at 10 uM preincubated for 15 mins followed by CP55,490 addition measured at 1 sec interval for 90 secs by calcium-5 dye based FLIPR assay relative to CP55,940; type: functional, cell-based
[3] = molecular target: T2, Cannabinoid receptor 1 (Homo sapiens, UniProt P21554); assay: Agonist activity at human CB1 receptor expressed in CHO cells co-expressing Galpha16 assessed as increase in calcium mobilization at 10 uM measured at 1 sec interval for 90 secs by calcium-5 dye based FLIPR assay relative to CP55,940; type: cell-based; conditions: 0.025 h
[4] = molecular target: T1, Cannabinoid receptor 2; assay: Antagonist activity at human CB2 receptor expressed in CHO cells co-expressing Galpha16 assessed as inhibition of CP55,940-induced calcium mobilization preincubated for 15 mins followed by CP55,490 addition measured at 1 sec interval for 90 secs by calcium-5 dye based FLIPR assay; type: functional, cell-based
[5] = molecular target: Cannabinoid receptor 1 (Mus musculus, UniProt P47746); assay: Allosteric modulation of CB1 receptor in CD-1 mouse cerebellar membranes assessed as inhibition of CP55,940-induced [35S]GTPgammaS binding after 60 mins; type: functional, cell membranes, Cerebellum, Membrane
Outline: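 They were preincubated 10 min with adenosine deaminase (3 U/ml) in buffer containing 1 mg/ml BSA, then incubated 60 min at 30 °C with 30 µM GDP, 0.1 nM [35S]GTPγS, 100 nM CP55,940 and compound (0.1% DMSO). Nonspecific binding was measured with 30 µM GTPγS. Read-out was filtration.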

[6] = test system: Liver; assay: Clearance in rat liver microsomes in presence of NADPH by LC-MS/MS analysis; type: ADME, microsome
Outline: (§1)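 Compound was incubated at 37 °C with rat liver microsomes (0.5 mg/mL protein) in 100 mM potassium phosphate, pH 7.4, with 1 mM NADPH. Samples were taken at 0, 5, 15, 30 and 45 min and quenched 1:1 with ice-cold stop solution containing labetalol. Half-life and clearance are mean ± SD of two independent experiments.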

[7] = test system: Liver; assay: (§2) Half life in rat liver microsomes in presence of NADPH by LC-MS/MS analysis; type: ADME, microsome; conditions: microsomes; outline: as §1
[8] = molecular target: T2, Cannabinoid receptor 1; assay: PAM antagonist activity at human CB1 receptor expressed in CHO cells co-expressing Galpha16 assessed as inhibition of CP55,940-induced calcium mobilization up to 100 nM preincubated for 15 mins followed by CP55,490 addition measured at 1 sec interval for 90 secs by calcium-5 dye based FLIPR assay; type: functional, cell-based
[9] = molecular target: Cannabinoid receptor 1 (Mus musculus) (UniProt P47746); assay: PAM antagonist activity at CB1 receptor in CD-1 mouse cerebellar membranes assessed as increase in [3H]CP55,940 binding after 90 mins relative to control; set-up: scale not given: the % may be the effect or the level left; conditions: Cerebellum, Membrane
[10] = molecular target: Cannabinoid receptor 1 (Mus musculus) (UniProt P47746); assay: PAM antagonist activity at CB1 receptor in CD-1 mouse cerebellar membranes assessed as inhibition of CP55,940-induced [35S]GTPgammaS binding after 60 mins; conditions: Cerebellum, Membrane
[11] = test system: Rattus norvegicus; assay: Reduction in cocaine-induced reinstatement of cocaine seeking behavior in Sprague-Dawley rat at 10 mg/kg pretreated for 10 mins followed by cocaine treatment on day following last extinction session; type: functional, organism-based
Outline: (§3)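 Adult male Sprague-Dawley rats (280-300 g) with jugular catheters self-administered cocaine (0.75 mg/kg/infusion, FR1 rising to FR5) in 2-hr daily sessions for 14 days, followed by extinction. On the day after the last extinction session, compound was given 10 min before a cocaine prime (10 mg/kg i.p.). Active lever presses were counted over the 2-hr reinstatement session.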

[12] = as §2; type: ADME, microsome; conditions: liver microsomes; outline: as §1
[13] = test system: Rattus norvegicus; assay: Reduction in cocaine-induced reinstatement of cocaine seeking behavior in Sprague-Dawley rat at 30 mg/kg pretreated for 10 mins followed by cocaine treatment on day following last extinction session; type: functional, organism-based; outline: as §3
[14] = molecular target: Cannabinoid receptor 1 (Rattus norvegicus, UniProt P20272); assay: Allosteric modulation of CB1 receptor in rat cerebellar membranes assessed as inhibition of CP55,940-induced [35S]GTPgammaS binding; type: functional, cell membranes, Cerebellum, Membrane
Cannabinoid receptor 1 (Rattus norvegicus, UniProt P20272), sequence (P20272 whole entry): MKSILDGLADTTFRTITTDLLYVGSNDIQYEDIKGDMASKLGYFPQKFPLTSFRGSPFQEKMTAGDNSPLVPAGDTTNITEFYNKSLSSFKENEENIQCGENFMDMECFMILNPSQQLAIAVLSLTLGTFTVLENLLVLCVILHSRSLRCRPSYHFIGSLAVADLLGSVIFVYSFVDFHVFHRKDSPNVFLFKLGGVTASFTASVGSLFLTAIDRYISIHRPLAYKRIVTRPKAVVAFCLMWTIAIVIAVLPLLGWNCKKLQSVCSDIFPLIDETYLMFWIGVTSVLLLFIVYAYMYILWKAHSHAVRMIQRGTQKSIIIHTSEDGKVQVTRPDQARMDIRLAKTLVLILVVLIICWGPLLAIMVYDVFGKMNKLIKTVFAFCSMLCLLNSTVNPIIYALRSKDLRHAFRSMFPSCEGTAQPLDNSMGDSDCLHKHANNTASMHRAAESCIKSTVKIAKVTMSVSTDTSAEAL

T2 sequence (P21554 whole entry): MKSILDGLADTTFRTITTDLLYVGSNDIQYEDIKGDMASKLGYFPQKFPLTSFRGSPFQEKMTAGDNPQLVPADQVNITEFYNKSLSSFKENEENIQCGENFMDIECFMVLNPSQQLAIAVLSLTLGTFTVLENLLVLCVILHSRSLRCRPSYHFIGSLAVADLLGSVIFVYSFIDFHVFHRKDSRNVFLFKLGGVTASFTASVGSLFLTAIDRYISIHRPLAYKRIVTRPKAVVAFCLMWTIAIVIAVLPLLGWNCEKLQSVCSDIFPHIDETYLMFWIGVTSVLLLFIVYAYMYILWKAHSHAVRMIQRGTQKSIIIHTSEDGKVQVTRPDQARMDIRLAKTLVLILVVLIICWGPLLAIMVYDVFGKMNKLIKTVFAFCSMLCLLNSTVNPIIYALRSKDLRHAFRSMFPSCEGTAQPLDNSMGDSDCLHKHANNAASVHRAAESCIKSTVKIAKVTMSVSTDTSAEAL
T1 sequence (P34972 whole entry): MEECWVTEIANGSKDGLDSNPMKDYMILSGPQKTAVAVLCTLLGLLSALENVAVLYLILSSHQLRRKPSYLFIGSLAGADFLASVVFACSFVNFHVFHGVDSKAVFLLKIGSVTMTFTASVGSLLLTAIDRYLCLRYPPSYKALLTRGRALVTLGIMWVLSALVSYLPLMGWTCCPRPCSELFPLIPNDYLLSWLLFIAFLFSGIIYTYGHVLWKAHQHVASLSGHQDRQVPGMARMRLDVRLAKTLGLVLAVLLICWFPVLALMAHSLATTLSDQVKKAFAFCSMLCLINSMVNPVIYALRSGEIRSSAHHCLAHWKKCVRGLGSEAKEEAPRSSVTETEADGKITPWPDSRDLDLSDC
Cannabinoid receptor 1 (Mus musculus), sequence (P47746 whole entry, looked up): as the sequence (P20272 whole entry) above, with E95D counted along it
Cannabinoid receptor 1 (Mus musculus, UniProt P47746), sequence (P47746 whole entry): as the sequence (P20272 whole entry) above, with E95D counted along it

| SMILES | Emax [1] [%] | Imax [2] [%] | Emax at 10 µM [3] [%] | also measured |
| --- | --- | --- | --- | --- |
| O=C(Nc1ccc(Cl)cc1)Nc1cccc(-c2cc(Cl)cc(Cl)c2)c1 | < 10 | < 50 | 16 |  |
| O=C(Nc1ccc(Cl)cc1)Nc1cccc(-c2ccc(Cl)cc2)c1 | < 10 | < 50 | 21 |  |
| CC(C)(C)c1ccc(-c2cccc(NC(=O)Nc3ccc(Cl)cc3)c2)cc1 | < 10 | < 50 | 4 |  |
| O=C(Nc1ccc(Cl)cc1)Nc1cccc(-c2cnc3ccccc3c2)c1 | < 10 |  | 3 | IC50 [4]: 4.1 µM |
| O=C(Nc1ccc(Cl)cc1)Nc1cccc(-c2ccc3ccccc3n2)c1 | < 10 | < 50 | 5 |  |
| O=C(Nc1ccc(Cl)cc1)Nc1cccc(-c2cccc(-c3ccccc3)c2)c1 | < 10 | < 50 | 1 |  |
| O=C(Nc1ccc(Cl)cc1)Nc1cccc(-c2ccc3occc3c2)c1 | < 10 | < 50 | 1 |  |
| O=C(Nc1ccc(Cl)cc1)Nc1cccc(-c2cccnc2)c1 | < 10 | < 50 | 34 |  |
| O=C(Nc1ccc(Cl)cc1)Nc1cccc(-c2cncnc2)c1 | < 10 |  | 9 | IC50 [4]: 3.4 µM |
| O=C(Nc1ccc(Cl)cc1)Nc1cccc(-c2ccc(C(=O)c3ccccc3)cc2)c1 | < 10 | < 50 | 13 |  |
| O=C(Nc1ccc(Cl)cc1)Nc1cccc(-c2ccc(F)cc2F)c1 | < 10 | < 50 | 9 |  |
| O=C(Nc1ccc(Cl)cc1)Nc1cccc(-c2ccc(-c3ccccc3)cc2)c1 | < 10 | < 50 | 0 | IC50 [5]: > 10 µM |
| Cc1cccc(-c2cccc(NC(=O)Nc3ccc(Cl)cc3)c2)c1 | < 10 | < 50 |  |  |
| O=C(Nc1ccc(Cl)cc1)Nc1cccc(-c2cccc(O)c2)c1 | < 10 | < 50 | 10 |  |
| CC(C)Oc1cccc(-c2cccc(NC(=O)Nc3ccc(Cl)cc3)c2)c1 | < 10 | < 50 |  |  |
| COc1cccc(-c2cccc(NC(=O)Nc3ccc(Cl)cc3)c2)n1 | < 10 | < 50 | 2 |  |

| SMILES | Emax [1] [%] | Imax [2] [%] | Emax at 10 µM [3] [%] | also measured |
| --- | --- | --- | --- | --- |
| O=C(Nc1ccc(Cl)cc1)Nc1cccc(-c2ccccn2)c1 | < 10 | < 50 | 9 |  |
| CC(C)(C)c1cc(-c2cccc(NC(=O)Nc3ccc(Cl)cc3)c2)cc(C(C)(C)C)c1 | < 10 | < 50 | 10 |  |
| O=C(Nc1ccc(Cl)cc1)Nc1cccc(-c2ccccc2)c1 | < 10 | < 50 | 5 |  |
| Cc1ccccc1-c1cccc(NC(=O)Nc2ccc(Cl)cc2)c1 | < 10 |  | 6 | IC50 [4]: > 10 µM |
| Cc1ccnc(-c2cccc(NC(=O)Nc3ccc(Cl)cc3)c2)c1 | < 10 | < 50 | 3 |  |
| O=C(Nc1ccc(Cl)cc1)Nc1cccc(-c2ccc3c(c2)OCO3)c1 | < 10 | < 50 | 10 |  |
| O=C(Nc1ccc(Cl)cc1)Nc1cccc(-c2ccncc2)c1 | < 10 | < 50 | 15 | CLH [6]: 33.1 µL/min/mg; t1/2 [7]: 41.9 min |
| O=C(Nc1ccc(Cl)cc1)Nc1cccc(-c2cccc([N+](=O)[O-])c2)c1 | < 10 |  | 17 | IC50 [4]: > 10 µM |
| O=C(Nc1ccc(Cl)cc1)Nc1cccc(-c2c(Cl)cccc2Cl)c1 | < 10 | < 50 | 17 |  |
| O=C(Nc1ccc(Cl)cc1)Nc1cccc(-c2ccc(F)cc2)c1 | < 10 |  | 9 | inhibition [8]: Active; IC50 [4]: > 10 µM; CLH [6]: < 4.6 µL/min/mg; Activity [9]: 215%; inhibition [10]: Dose-dependent effect; Activity [11]: Active; t1/2 [7]: > 300 min |
| O=C(Nc1ccc(Cl)cc1)Nc1cccc(-c2ccc(Cl)c(Cl)c2)c1 | < 10 |  | 20 | IC50 [4]: > 10 µM |
| O=C(Nc1ccc(Cl)cc1)Nc1cccc(-c2cccc(N3CCCC3)n2)c1 | < 10 |  | 28 | IC50 [4]: > 10 µM; CLH [6]: 113.7 µL/min/mg; half-life [12]: 13 to 13.4 min; Activity [13]: Active; IC50 [14]: 0.042 to 0.074 µM |
| COc1cccc(-c2cccc(NC(=O)Nc3ccc(Cl)cc3)c2)c1 | < 10 | < 50 | 13 |  |
| COc1cc(-c2cccc(NC(=O)Nc3ccc(Cl)cc3)c2)ccn1 | < 10 | < 50 | 23 |  |
| O=C(Nc1ccc(Cl)cc1)Nc1cccc(-c2ccc3c(c2)Cc2ccccc2-3)c1 | < 10 | < 50 | 0 |  |
| O=C(Nc1ccc(Cl)cc1)Nc1cccc(-c2ccc3ccccc3c2)c1 | < 10 | < 50 | 7 |  |
